Reference: ChEMBL document CHEMBL1126275, “Conformationally restrained, chiral (phenylisopropyl)amino-substituted pyrazolo[3,4-d]pyrimidines and purines with selectivity for adenosine A1 and A2 receptors” (J Med Chem, 1992)

How the values were obtained:
[1] = biological target: T1, Adenosine receptor A1 (Rattus norvegicus, UniProt P25099); assay: Inhibition of [3H]CHA binding to Adenosine A1 receptor in whole rat brain membranes; assay type: cell membranes
T1 sequence (P25099 whole entry): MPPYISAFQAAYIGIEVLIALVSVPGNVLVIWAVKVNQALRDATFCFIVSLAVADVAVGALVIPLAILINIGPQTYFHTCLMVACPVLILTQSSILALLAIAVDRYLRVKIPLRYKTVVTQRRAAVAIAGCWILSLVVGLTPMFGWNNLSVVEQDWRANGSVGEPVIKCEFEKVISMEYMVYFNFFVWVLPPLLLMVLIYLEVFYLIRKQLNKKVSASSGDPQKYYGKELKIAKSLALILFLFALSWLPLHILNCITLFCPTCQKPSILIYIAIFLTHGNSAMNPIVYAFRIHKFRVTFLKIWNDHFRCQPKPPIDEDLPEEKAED
Method in brief: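 Whole rat brain membranes; [³H]CHA binding measured at 25 °C. Compounds from millimolar DMSO stocks diluted in water. Ki given as geometric mean ± standard error of a single determination run in triplicate.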

[2] = biological target: Adenosine A2 receptor (Rattus norvegicus, UniProt P29276+P30543); assay: Inhibition of [3H]NECA binding to Adenosine A2 receptor in rat brain striatum; assay type: tissue-based
Method in brief: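 [³H]NECA binding in rat brain striatum at 25 °C. Compounds from millimolar DMSO stocks diluted in water. Ki given as geometric mean ± standard error of a single determination in triplicate.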

[3] = biological target: Adenosine receptors; A1 & A2 (Rattus norvegicus) (UniProt P29276+P25099+P30543); assay: Selectivity ratio against Adenosine A1 and A2 Receptors, ratio of Ki; assay type: protein assay
Method in brief: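 Ratio of A2 Ki ([³H]NECA, rat striatum, 25 °C) to A1 Ki ([³H]CHA, whole rat brain membranes, 25 °C). Each Ki is a geometric mean from a single triplicate determination.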

[4] = biological target: T1, Adenosine receptor A1; assay: Inhibition of [3H]CHA binding to Adenosine A1 receptor in rat cerebral cortical membranes; assay type: cell membranes, Membrane
Method in brief: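 Rat cerebral cortical membranes; displacement of [³H]CHA binding. Test compounds held as millimolar DMSO stocks, warmed to room temperature and diluted in water. Values from a single competition experiment, each concentration in triplicate.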

| SMILES | Ki [1] [µM] | Ki [2] [µM] | Selectivity ratio [3] | IC50 [4] [µM] |
| --- | --- | --- | --- | --- |
| CCCOc1nc(N[C@H](CO)Cc2ccccc2)c2cnn(-c3ccccc3)c2n1 (stereo in doubt; 10b) [listing 1 of 2 here] | 0.35 | 0.37 |  |  |
| CCCOc1nc(N[C@@H](CO)Cc2ccccc2)c2ncn(-c3ccccc3)c2n1 | 0.44 | 30 | 68 |  |
| CCCOc1nc(N[C@H](CO)Cc2ccccc2)c2cnn(-c3ccccc3)c2n1 (stereo in doubt; 10a) [listing 1 of 2 here] |  |  | 2.6 |  |
| CCCOC1=Nc2c(cnn2-c2ccccc2)C2=N[C@@H](Cc3ccccc3)CN12 | 9.4 | 3.3 | 0.35 |  |
| CCCn1c(=O)n(C)c(=O)c2cnn(-c3ccccc3)c21 |  |  |  | 35 |
| CCCOC1=Nc2c(cnn2-c2ccccc2)C2=N[C@H](Cc3ccccc3)CN12 | 0.62 | > 100 | > 100 |  |
| CCCOc1nc(N[C@@H](C)[C@H](O)c2ccccc2)c2cnn(-c3ccccc3)c2n1 | 6.3 | 1.4 | 0.22 |  |
| Cn1c(=O)c2cnn(-c3ccccc3)c2n(C)c1=O |  |  |  | 33 |
| CCCOc1nc(N[C@H](CO)Cc2ccccc2)c2ncn(-c3ccccc3)c2n1 | 0.096 | 5.6 | 58 |  |
| CCCOc1nc(N[C@H](CO)Cc2ccccc2)c2cnn(-c3ccccc3)c2n1 (stereo in doubt; 10a) [listing 2 of 2 here] | 1.6 | 4.2 |  |  |
| CCCOC1=Nc2c(cnn2-c2ccccc2)C2=N[C@H](C)[C@@H](c3ccccc3)N12 | 7.4 | 11 | 1.5 |  |
| CCCOc1nc(N[C@H](CO)Cc2ccccc2)c2cnn(-c3ccccc3)c2n1 (stereo in doubt; 10b) [listing 2 of 2 here] |  |  | 1 |  |
| CCCOC1=Nc2c(ncn2-c2ccccc2)C2=N[C@H](Cc3ccccc3)CN12 | 3.2 | 72 | 22 |  |
| CCCOC1=Nc2c(ncn2-c2ccccc2)C2=N[C@@H](Cc3ccccc3)CN12 |  | 1.6 | 0.18 |  |
| CCCOc1nc(N[C@H](C)[C@@H](O)c2ccccc2)c2cnn(-c3ccccc3)c2n1 | 1 | 0.31 | 0.31 |  |
| COc1nc2c(cnn2-c2ccccc2)c(=O)n1C |  |  |  | 4.8 |
| CCCOC1=Nc2c(cnn2-c2ccccc2)C2=N[C@@H](C)[C@H](c3ccccc3)N12 | 33 | 45 | 1.4 |  |
